Assay outcomes (PubChem BioAssay)
UHRF1 MBD2 ctr – human UHRF1 methylated DNA binding inhibitors; UHRF1 binding to methylated oligo, TR-FRET; Q96T88; 370,000 tested, 0.75% active; AID 687016; inhibition, % at 4.4 µM; in the data active = inhibition above about 21%;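 note: UHRF1 SRA domain binding a hemimethylated CpG hairpin DNA probe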
Target sequence (Q96T88 whole entry, looked up, the tested form may be a part): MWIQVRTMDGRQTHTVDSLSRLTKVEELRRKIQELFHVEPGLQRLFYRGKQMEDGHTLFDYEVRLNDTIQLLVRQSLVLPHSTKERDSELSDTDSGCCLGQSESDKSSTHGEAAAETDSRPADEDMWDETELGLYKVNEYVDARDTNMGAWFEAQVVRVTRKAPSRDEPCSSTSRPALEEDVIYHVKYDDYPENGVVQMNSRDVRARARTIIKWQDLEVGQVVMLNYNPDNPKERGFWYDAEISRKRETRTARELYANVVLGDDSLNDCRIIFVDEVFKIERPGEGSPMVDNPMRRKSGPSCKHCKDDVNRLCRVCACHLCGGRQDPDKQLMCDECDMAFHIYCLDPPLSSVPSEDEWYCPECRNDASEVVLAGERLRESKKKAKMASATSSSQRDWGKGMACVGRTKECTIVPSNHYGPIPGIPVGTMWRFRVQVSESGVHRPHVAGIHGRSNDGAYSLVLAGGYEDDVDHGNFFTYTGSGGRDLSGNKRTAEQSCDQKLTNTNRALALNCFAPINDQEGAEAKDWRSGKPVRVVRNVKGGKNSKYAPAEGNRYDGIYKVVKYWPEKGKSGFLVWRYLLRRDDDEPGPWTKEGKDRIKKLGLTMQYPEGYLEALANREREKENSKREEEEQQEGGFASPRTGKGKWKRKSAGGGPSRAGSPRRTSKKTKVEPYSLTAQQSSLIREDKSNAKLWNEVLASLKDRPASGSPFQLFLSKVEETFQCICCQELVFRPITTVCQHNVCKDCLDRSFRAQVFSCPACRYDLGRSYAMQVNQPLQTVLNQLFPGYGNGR
ABHD5-PLIN5 inh – blocks binding of human ABHD5 to perilipin-5 | inhibition, % at 4 µM | Split G. princeps luciferase complementation, luminescence, 4 h | 360,000 tested, 0.78% active | Q00G26+Q8WTS1;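 active = inhibition above the mean inhibition across every tested compound plus 3 SD, cut at about 22% in these data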
LEDGF integ inh – blocks HIV-1 LEDGF/p75-dependent DNA integration; inhibition, % at 3.7 µM; 370,000 tested, 0.64% active; AID 743269; TR-FRET IN-LEDGF/p75 DNA integration, Eu/Cy5;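 active = inhibition above the screen-wide mean plus 3 SD, cut at about 13% in these data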;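 note: signal is the Cy5 over europium emission ratio at 671 and 618 nm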
RBBP9 inh – inhibitors of human serine hydrolase RBBP9; AID 1515; inhibition, % at 7.94 µM; O75884; recombinant RBBP9, FP-Rh probe fluorescence polarization; 220,000 tested, 0.2% active;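 active = inhibition above the campaign mean of all tested compounds plus 3 SD, cut at about 14% in these data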
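Material: RBBP9 protein. Amount: RBBP9 at 2.5 µM in dispensed solution, before mixing. Schedule: 30 min then 45 min, 25 °C. Medium: Tris buffer pH 8.0, NaCl, Pluronic. Measured by: fluorescence polarization. Measure: percent inhibition from mP, scaled between DMSO and no-protein wells. Replication: one well per compound.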
MBD2 DNA inh – inhibitors of human MBD2 binding to methylated oligonucleotide | TR-FRET | inhibition, % at 4.4 µM | 370,000 tested, 0.31% active | AID 686964; in the data active = inhibition above about 13%
PRMT1 FP inh – inhibitors of human PRMT1 | recombinant PRMT1, activity-based probe fluorescence polarization | Q99873 | 370,000 tested, 1.3% active | inhibition, % at 2.79 µM;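 active = inhibition above about 21% made by adding two undisclosed values, limit read from the data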
Hits are given with their value; n = inactive; x = no result shown. An excerpt weighted towards active compounds, which were near 3.1% of everything screened.

SMILES | UHRF1 MBD2 ctr | ABHD5-PLIN5 inh | LEDGF integ inh | RBBP9 inh | MBD2 DNA inh | PRMT1 FP inh
COc1ccc(S(=O)(=O)N2CCC(C(=O)Nc3nccs3)CC2)cc1 | 30 | n | n | x | n | n
CC(=O)Nc1ccc(SCC(=O)Nc2oc(C)c3c(C)n[nH]c(=O)c23)cc1 | n | n | n | x | n | 27.2
O=C(NC1CCCCN(Cc2cccc(F)c2)C1=O)c1cccc(C(F)(F)F)c1 (configuration not stated) | n | x | n | x | n | n
O=C(c1ccccc1)N1CCC2CCN(S(=O)(=O)c3ccccc3)CC21 (configuration not stated) | n | x | n | x | n | n
O=C(NNc1nc2ccccc2s1)Nc1ccc(Cl)c(Cl)c1 | n | n | n | n | n | 22.8
CCCCNC(=O)C[C@H]1C[C@@]2(C(=O)OC)C(=C[C@H](C3CCCC3)O[C@@H]2C)N(CCc2ccc(OC)c(OC)c2)C1=O | n | x | n | x | n | n
Cc1cc(C=O)c(C)n1-c1ccc(N2CCOCC2)c([N+](=O)[O-])c1 | n | n | n | n | n | n
CCOC(=O)C1CCCN(Cc2ccccc2C)C1 (configuration not stated) | n | n | n | n | n | n
O=C(NCc1ccccc1)c1ccc2nc(-c3ccco3)c(-c3ccco3)nc2c1 | n | 24 | 27 | n | n | 44
N#CC1=C(N)SC(N)=C(C#N)C1C1CC=CCC1 (configuration not stated) | n | n | n | n | n | n
CN(C)S(=O)(=O)n1cc(/C=C(\NC(=O)c2ccccc2F)C(=O)N2CCCCC2)c2ccccc21 | 24 | n | n | x | n | n
O=C(Cc1ccccc1)NN1C(=O)C2C(C1=O)C1C=CC2C12CC2 (configuration not stated) | 24 | n | n | n | n | n
O=C1CSC(=S)N1N=Cc1ccc(Cl)s1 | n | n | n | x | n | 25
C[C@@H]1COc2cc(N3CCCCC3)ccc2S(=O)(=O)N1 | 22 | x | n | x | n | n
O=C(NCc1cccnc1)Nc1ccc2c(c1)OCO2 | n | n | n | n | n | n
COCCCN1C(=O)[C@H](CC(=O)NCc2cccc3ccccc23)[C@]2(C(=O)OC)CCCCC=C12 | n | x | n | x | n | n
O=C(CSc1nc2sc3c(c2c(=O)n1-c1ccccc1)CCCC3)NCc1ccco1 | n | n | n | n | n | n
CC1CCCCC1N(C)C1CCN(C(=O)CNC(=O)/C=C/c2cccc(Cl)c2)CC1 (configuration not stated) | n | n | n | x | n | 22
Cc1cc(C)cc(C(=O)OCCN(C)C2CN(Cc3cn(Cc4ccccc4F)nn3)S(=O)(=O)C2)c1 (configuration not stated) | n | x | n | x | n | n
Cc1sc2nc(SCC(=O)NCc3ccco3)n(C)c(=O)c2c1C | n | n | n | n | n | n
C=CCNC(=O)Nc1ccc2c(c1)[C@]1(CC(=O)N(CC(C)C)C1c1ccccc1)C(=O)N2C (some centres not stated) | n | x | n | x | n | n
Cc1ccc(S(=O)(=O)N(C)C)cc1NC(=O)COC(=O)/C=C/c1ccc(F)cc1 | 35 | n | n | x | n | n
CCN(CC)C(=O)Oc1ccc2oc(=O)cc(-c3cc4cccc(OC)c4o3)c2c1 | 21.2 | n | n | x | n | n
COc1cccc(NC(=O)CN(C)C(=O)CNC(=O)c2sc3ccccc3c2Cl)c1 | 21.3 | n | n | x | n | n
COc1ccc(N(C(=O)c2ccco2)C(C(=O)NC2CCCCC2)c2cccs2)cc1OC (configuration not stated) | n | n | n | n | n | n
SMILES | UHRF1 MBD2 ctr | ABHD5-PLIN5 inh | LEDGF integ inh | RBBP9 inh | MBD2 DNA inh | PRMT1 FP inh
FC(F)(F)Oc1cccc(Cn2ccc3ccc(-c4ccc5ccn(Cc6ccccc6)c5c4)cc32)c1 | n | x | n | x | n | n
COc1ccc(-c2nc3cc(C)c(Br)c(C)n3c2Cc2ccccc2C(F)(F)F)cc1OC | 25 | n | n | x | n | n
CC(=O)O[C@@H]1[C@@]2(C)O[C@H]2CC[C@]23O[C@H]2[C@H](OC3=O)C2=C(C)C(=O)O[C@@]21O | n | 23.0 | n | n | n | n
O=C(CSc1nncs1)N1CCN(C(=O)c2ccco2)CC1 | 37 | n | n | x | n | n
COc1ccccc1NCc1nc2ccccc2n1C | n | x | n | x | n | n
CC(=O)Nc1ccc(O)c(-c2nc3ccccc3s2)c1 | 38.9 | n | n | n | n | n
O=C(O)CCCC(=O)Nc1ccccc1C(=O)O | n | n | 16 | n | n | n
COc1ccc(-c2nnn(CC(=O)N(CCCO)C(C(=O)NC3CCCC3)c3ccncc3)n2)cc1 (configuration not stated) | 28.1 | n | n | n | n | n
CC(Oc1ccc2c(c1)oc(=O)c1ccccc12)C(=O)NC(Cc1c[nH]c2ccc(O)cc12)C(=O)O (configuration not stated) | n | n | n | x | n | 22
COc1ccc(NC(=O)CSc2nnc(-c3cccs3)o2)cc1Cl | n | x | n | x | n | n
